Screening results from PubChem.
Only some compounds are listed: those with a hit (about 2.6% of all), similar ones and a draw of the others.
SKN-1 block = suppressors of acrylamide-induced Pgst-4::GFP reporter in worms, primary screen, SKN-1 inhibitor project, whole organism, uHTS, GFP/RFP fluorescence ratio, strain VP596 | inhibition, % at 21.8 µM | 0.49% of 360,000 active | C. elegans VP596 Pgst-4::GFP/RFP ratio, 24 h | AID 624304, 2012;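 active = interference check ratio from 0.5 to 1.5 plus GFP to RFP signal ratio inhibition reaching or exceeding a fixed threshold, cut at about 30% in these data, passing the limit was not always enough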
GRK2 aptamer HTS = compounds blocking aptamer binding on GRK2 – biochemical, human GRK2, bead flow cytometry, HTS, primary screen | Beta-adrenergic receptor kinase 1 (Homo sapiens), P25098 | FAM-aptamer displacement from GRK2 | inhibition of aptamer binding, % at 10 µM | 0.59% of 330,000 active | AID 488847, 2010;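 active = inhibition of aptamer binding above 40%, roughly 3 SD of noise, on plates passing a quality check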;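 note: median bead fluorescence of bound FAM aptamer so fluorescent compounds give negative values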
Rin1 Abl inh = inhibitors of Rin1-Abl protein binding, primary screen, biochemical, TR-FRET. inhibition, % at 7.35 µM. 0.4% of 360,000 active. AID 588664, 2011; in the data active = inhibition above about 5%, passing the limit was not always enough
Target sequence (P00519 whole entry, looked up): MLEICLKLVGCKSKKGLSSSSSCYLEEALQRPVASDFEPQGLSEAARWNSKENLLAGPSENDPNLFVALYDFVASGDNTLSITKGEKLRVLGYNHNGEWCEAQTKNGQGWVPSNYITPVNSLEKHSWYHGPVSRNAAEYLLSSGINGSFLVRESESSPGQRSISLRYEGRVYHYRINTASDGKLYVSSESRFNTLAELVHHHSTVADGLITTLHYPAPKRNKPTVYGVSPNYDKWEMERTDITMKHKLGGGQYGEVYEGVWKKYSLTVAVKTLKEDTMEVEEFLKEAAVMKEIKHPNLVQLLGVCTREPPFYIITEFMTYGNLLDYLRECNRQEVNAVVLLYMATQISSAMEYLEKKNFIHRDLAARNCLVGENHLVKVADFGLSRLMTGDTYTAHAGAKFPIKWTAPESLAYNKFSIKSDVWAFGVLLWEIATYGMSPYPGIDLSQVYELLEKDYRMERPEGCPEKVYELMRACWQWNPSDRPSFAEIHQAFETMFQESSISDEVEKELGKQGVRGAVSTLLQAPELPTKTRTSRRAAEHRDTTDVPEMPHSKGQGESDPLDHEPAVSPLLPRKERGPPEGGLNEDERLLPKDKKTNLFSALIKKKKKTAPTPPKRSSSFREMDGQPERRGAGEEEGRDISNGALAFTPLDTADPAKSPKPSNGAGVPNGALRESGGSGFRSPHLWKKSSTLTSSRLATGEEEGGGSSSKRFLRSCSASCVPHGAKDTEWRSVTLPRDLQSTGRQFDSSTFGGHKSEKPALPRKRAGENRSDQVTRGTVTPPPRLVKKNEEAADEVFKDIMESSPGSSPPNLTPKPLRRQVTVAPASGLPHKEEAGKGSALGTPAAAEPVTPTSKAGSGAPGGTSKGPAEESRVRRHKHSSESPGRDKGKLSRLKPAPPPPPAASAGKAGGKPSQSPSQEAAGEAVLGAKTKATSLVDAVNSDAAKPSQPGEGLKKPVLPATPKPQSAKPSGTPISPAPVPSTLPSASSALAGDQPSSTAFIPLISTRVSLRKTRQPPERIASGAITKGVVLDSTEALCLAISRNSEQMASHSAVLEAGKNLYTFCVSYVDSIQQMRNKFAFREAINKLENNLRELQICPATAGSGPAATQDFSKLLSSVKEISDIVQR
Target sequence (Q13671 whole entry, looked up): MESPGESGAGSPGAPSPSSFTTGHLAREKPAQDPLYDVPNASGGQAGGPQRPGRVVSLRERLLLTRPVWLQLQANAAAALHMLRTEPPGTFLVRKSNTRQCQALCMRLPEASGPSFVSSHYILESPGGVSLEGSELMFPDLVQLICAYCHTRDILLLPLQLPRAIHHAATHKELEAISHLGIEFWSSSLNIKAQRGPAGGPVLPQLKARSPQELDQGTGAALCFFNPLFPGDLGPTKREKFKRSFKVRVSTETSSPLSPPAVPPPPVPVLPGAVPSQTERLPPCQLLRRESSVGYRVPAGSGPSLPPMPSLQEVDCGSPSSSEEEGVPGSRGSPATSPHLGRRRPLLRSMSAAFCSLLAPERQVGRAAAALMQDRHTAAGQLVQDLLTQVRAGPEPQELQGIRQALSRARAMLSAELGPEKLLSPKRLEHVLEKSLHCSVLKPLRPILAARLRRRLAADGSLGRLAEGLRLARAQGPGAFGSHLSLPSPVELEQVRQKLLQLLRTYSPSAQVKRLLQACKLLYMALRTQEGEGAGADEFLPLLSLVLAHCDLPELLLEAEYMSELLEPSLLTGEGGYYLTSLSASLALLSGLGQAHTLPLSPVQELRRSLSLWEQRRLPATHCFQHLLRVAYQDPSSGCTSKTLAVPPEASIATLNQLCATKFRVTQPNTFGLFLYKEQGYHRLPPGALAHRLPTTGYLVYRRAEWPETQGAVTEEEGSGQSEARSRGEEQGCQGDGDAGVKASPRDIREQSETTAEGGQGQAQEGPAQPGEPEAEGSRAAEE
Rce1 inh = yeast Rce1p protease inhibitors, primary screen, biochemical, fluorescence, cell-free homogeneous. CAAX prenyl protease 2 (Saccharomyces cerevisiae (strain ATCC 204508 / S288c)), Q03530. yeast membranes, quenched prenylated peptide cleavage fluorescence. calls only. 0.27% of 290,000 active;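 active = fall in fluorescence gain of 50% or more versus controls, with final raw signal at or below 3038400; inconclusive = same 50% fall but final raw signal above 3038400; inactive = fall in fluorescence gain under 50%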;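 note: plate controls were neutral control wells for no effect and wells lacking membranes for full effect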
T cell HTS = modulators of CD8 T cell-vesicle binding, primary screen, mouse 2C CD8+ T cells, flow cytometry; 2C CD8+ T cell-vesicle binding; stronger effect = lower value; response (vesicle binding), % at 7 µM; 0.068% of 330,000 active;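 active = response, share of CD8 T cells binding vesicles, and their 90th percentile fluorescence all below set limits, cut at about 80% in these data, passing the limit was not always enough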;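 note: values below 100% mean blocked vesicle binding to the CD8+ T cells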
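Test system: purified 2C TCR transgenic mouse naive CD8+ T cells. Probe or stimulus: QL9-peptide-loaded Drosophila micro-vesicles bearing Ld, ICAM-1 and B7-1. Incubation: binding step 1.5 h, 37 °C, antibody labelling 20 min, ice. Measured by: flow cytometry of vesicle-bound cells.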
Myeloid diff MLP = induction of myeloid progenitor differentiation, primary screen, cell-based, flow cytometry, MLPCN library | ER-HoxA9 myeloid progenitors, lysozyme-GFP differentiation | calls only at 10 µM | 1% of 360,000 active;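 active = normalized GFP-positive differentiation at or above the plate's own cutoff, the solvent-only control mean plus 3 SD; inconclusive = no clear call, values can overlap the other calls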;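 note: cells exposed to compound for four days before flow analysis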
GRK2 inh confirm = GRK2 aptamer-displacing inhibitors, retest, confirmation, biochemical, cherry pick 1, bead flow cytometry; shares compounds with GRK2 aptamer HTS; bead-bound GRK2, FAM-aptamer displacement; aptamer displacement, % at 10 µM; 4% of 2,000 active;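 active = aptamer displacement above 40%, near three times the noise of non-fluorescent compounds, on plates passing quality checks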;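 note: negative values mostly reflect intrinsic compound fluorescence rather than true enhancement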
Aptamer quench = fluorescent aptamer quenching in GRK2 counter-screen dose response. shares compounds with GRK2 aptamer HTS. Fluorescent RNA aptamer beads, flow cytometry; stronger effect = higher value. fluorescence change (kMESF span), kMESF (no concentration beside the values). 110 tested, under 10 active. AID 504521;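 active = compounds whose bead fluorescence drops by more than 37 kMESF across the dose range, marking them as dye quenchers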
Aptamer quench SP = quenches fluorescent RNA aptamer, GRK2 hit artifact | Carboxyfluorescein RNA aptamer on beads, flow cytometry quenching; stronger effect = lower value | fluorescence response (% of DMSO), % at 10 µM | shares compounds with GRK2 aptamer HTS | 2,000 tested, under 10 active | AID 504580;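 active = compounds that quench the bead-bound fluorescent RNA probe, cutting fluorescence to under half of the solvent control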;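 note: counterscreen run without GRK2 so only probe quenching by compound is measured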
Starred values were filed as active, the others as inactive; i = inactive; u = inconclusive; x = no result given.

SMILES | SKN-1 block | GRK2 aptamer HTS | Rin1 Abl inh | Rce1 inh | T cell HTS | Myeloid diff MLP | GRK2 inh confirm | Aptamer quench SP | others
CC1=NN(c2ccc(Br)cc2)C(=O)/C1=C/c1ccc(-c2ccccc2C(=O)O)o1 | 3.8 | 0.0 | 5.1 | i | 266.9 | i | x | x
CC(C)CC(=O)N1CCN(C(=O)c2ccc(F)cc2)CC1 | 12.8 | 0.0 | -0.4 | i | 243.4 | i | x | x
Cc1cc2c(cc1S(=O)(=O)N1CCc3ccccc31)NC(=O)CO2 | -0.9 | 73.0* | 6.4 | i | 323.2 | i | 3.0 | 97.0
Cc1cc(C)n2nc(SCC(=O)c3c(N)n(CC(C)C)c(=O)n(C)c3=O)nc2n1 | 3.1 | 72.0* | -1.0 | i | 245.3 | i | -3.1 | 101.4
CC1CCCC(C)N1C(=O)COC(=O)/C=C/c1ccc(Br)o1 (centres undefined) | 1.9 | 43.0* | -0.9 | x | 205.5 | i | 6.8 | 98.0
COc1ccc(C2c3ccc(O)cc3Oc3ncn4nc(-c5ccco5)nc4c32)cc1OC (centres undefined) | -9.5 | 57.0* | 0.6 | i | 172.6 | i | 3.2 | 98.9
Cc1cc(NC(=O)CN2C(=O)NC3(CCCCCC3)C2=O)no1 | -13.7 | 0.0 | -5.6 | i | 142.5 | i | x | x
Cc1ccc(-n2nnnc2SCC(=O)c2c(N)n(C3CC3)c(=O)[nH]c2=O)cc1C | 3.7 | 0.0 | -0.5 | x | 259.7 | i | x | x
Cc1ccc(S(=O)(=O)Nc2cccc(C(=O)NCc3ccccn3)c2)cc1F | 22.7 | 0.0 | -1.3 | i | 254.3 | i | x | x
Cc1ccc(S(=O)(=O)Cc2ccc(C(=O)O)o2)cc1 | 10.7 | 67.0* | -1.1 | i | 609.7 | i | 64.2* | 95.3 | Aptamer quench=2.1
C[C@H](NC(=O)c1nc[nH]c1C(=O)N(C)CCO)c1ccccc1 | -6.1 | x | -1.0 | x | x | i | x | x
COc1ccccc1N1CCN(C(=O)c2ccc3c(c2)CCN3S(C)(=O)=O)CC1 | -6.2 | 0.0 | -1.6 | i | 373.8 | i | x | x
COC(=O)c1cc(Br)c(=O)n(CCN(C(C)C)C(C)C)c1 | 11.3 | 95.0* | -2.7 | i | 165.2 | i | -2.7 | 98.5
O=C(O)c1cccc(Nc2c3ccccc3nc3ccccc23)c1 | 0.3 | 51.0* | -3.4 | i | 122.0 | i | 0.4 | 94.3
CC(C)C[C@H]1CN=C(Nc2ccccc2)N1CC1CCCCCC1 | -7.9 | 58.0* | 5.4 | x | 204.6 | i | -2.3 | 98.5
OCCCNc1ncnc2c1ncn2[C@H]1CN(Cc2cccs2)C[C@@H](CO)O1 | 8.7 | x | 1.5 | x | x | i | x | x
OCCC1CN(Cc2cccc3c2OCO3)CCN1C1CCCCC1 (centres undefined) | -7.5 | 99.0* | 2.5 | i | 525.1 | i | 0.9 | 98.1
COc1ccc(N2CCN(C(=O)c3cccc(NS(=O)(=O)c4cccc(F)c4)c3)CC2)cc1 | 4.5 | x | 2.6 | i | x | i | x | x
O=C(Nc1ccn(CCCNCC2CCCO2)c(=O)n1)OCc1ccccc1 (centres undefined) | -4.5 | x | -3.2 | x | x | i | x | x
Clc1cccc(CSc2nccn2-c2ccccc2)c1 | 11.8 | 0.0 | 0.8 | i | 289.3 | i | x | x
COc1ccc(S(=O)(=O)Nc2nnc(C(C)(C)C)s2)cc1 | -2.1 | 0.0 | 2.5 | x | 283.6 | i | x | x
CC(C)CCC(C(=O)O)C(C)CC(=O)Nc1ccn(-c2ccccc2)n1 (centres undefined) | -2.4 | 0.0 | -2.5 | i | 196.9 | i | x | x
CCN1C(=O)[C@@H]2[C@@H](c3ccc(-c4ccc(Cl)c(Cl)c4)c(OC)c3)N3CCC[C@@]3(C(=O)OC)[C@@H]2C1=O | -22.0 | 1.0 | 5.7 | x | 599.9 | i | x | x
COc1ccc(CCC(C)N(C)Cc2ccccc2)cc1 (centres undefined) | -11.6 | 37.0 | 0.9 | i | 204.8 | i | -0.3 | 93.4
COc1cccc(C(=O)Nc2cc(C(=O)NCCc3ccccc3)ccc2Cl)c1 | 2.0 | 7.0 | 3.5 | i | 266.2 | i | x | x
SMILES | SKN-1 block | GRK2 aptamer HTS | Rin1 Abl inh | Rce1 inh | T cell HTS | Myeloid diff MLP | GRK2 inh confirm | Aptamer quench SP | others
CCN(C(=O)COC(=O)c1ccccc1OCc1ccc(Cl)cc1)C1CCS(=O)(=O)C1 (centres undefined) | 5.1 | 3.0 | 2.0 | x | 442.6 | i | x | x
C=C(C)C(=O)Nc1cccc(C2=NOC3(C2)C[C@@H](C(N)=O)N(C(=O)/C=C/C=C/C)C3)c1 (some centres undefined) | 14.6 | 92.0* | 3.8 | i | 391.1 | i | 82.5* | 100.4 | Aptamer quench=10.4
O=C(O)C(O)Cc1c[nH]c2ccccc12 (centres undefined) | 13.7 | 67.0* | -0.6 | x | 138.5 | i | 1.6 | 99.8
O=C(COc1ccc2ccccc2c1)Nc1ccccc1C(=O)O | 0.7 | 0.0 | 2.7 | i | 420.3 | i | x | x
CCN(CC)Cc1csc(C(N)=O)c1 | -10.8 | 14.0 | 3.2 | i | 162.6 | i | -3.2 | 100.7
COC(=O)CCc1cccc(CCC(=O)OC)c1 | 5.1 | 4.0 | 3.4 | i | 614.7 | i | x | x
O=C(CCS(=O)(=O)c1ccc(Br)cc1)N1CCN(c2ccccc2)CC1 | -11.2 | 29.0 | -4.8 | x | 268.6 | i | x | x
CCCN(CCC)S(=O)(=O)c1ccc(C(=O)NCc2ccco2)cc1 | -7.5 | 64.0* | 0.7 | i | 284.7 | i | -1.6 | 103.4
O=C(O)C1CCCCC1C(=O)Nc1cccc(Br)c1 (centres undefined) | -2.3 | 86.0* | 4.2 | x | 238.8 | i | 92.9* | 91.5 | Aptamer quench=0.2
CN(C)c1ccc(C(=S)N2CCN(S(=O)(=O)c3ccccc3)CC2)cc1 | 11.8 | 0.0 | -2.8 | i | 207.0 | i | x | x
CC(=O)c1c(N2CCOCC2)nc(=S)n(-c2ccccc2)c1C | 5.5 | 0.0 | -0.2 | i | 522.7 | i | x | x
